Results from ChEMBL document CHEMBL1140681, “Structure-based design of alpha-amido aldehyde containing gluten peptide analogues as modulators of HLA-DQ2 and transglutaminase 2” (Bioorg Med Chem, 2007).
Activity calls are given as the source filed them. No cut-off for these calls is given here. Square brackets hold non-standard residues; d marks the D form. Peptide text beside a SMILES is read from it. * marks the point of attachment. 5FAM = O=C1OC2(c3ccc(O)cc3Oc3cc(O)ccc32)c2ccc(C(=O)*)cc21; Orn = NCCC[C@H](N)C(=O)O; Dab = NCC[C@H](N)C(=O)O; Dap = NC[C@H](N)C(=O)O; Glyoxylyl = O=CC(=O)*

Tests used:
[1] = biological target: T1, Protein-glutamine gamma-glutamyltransferase (Homo sapiens) (UniProt P21980); assay: Inhibition of human recombinant TG2 at 500 uM
T1 sequence (whole entry): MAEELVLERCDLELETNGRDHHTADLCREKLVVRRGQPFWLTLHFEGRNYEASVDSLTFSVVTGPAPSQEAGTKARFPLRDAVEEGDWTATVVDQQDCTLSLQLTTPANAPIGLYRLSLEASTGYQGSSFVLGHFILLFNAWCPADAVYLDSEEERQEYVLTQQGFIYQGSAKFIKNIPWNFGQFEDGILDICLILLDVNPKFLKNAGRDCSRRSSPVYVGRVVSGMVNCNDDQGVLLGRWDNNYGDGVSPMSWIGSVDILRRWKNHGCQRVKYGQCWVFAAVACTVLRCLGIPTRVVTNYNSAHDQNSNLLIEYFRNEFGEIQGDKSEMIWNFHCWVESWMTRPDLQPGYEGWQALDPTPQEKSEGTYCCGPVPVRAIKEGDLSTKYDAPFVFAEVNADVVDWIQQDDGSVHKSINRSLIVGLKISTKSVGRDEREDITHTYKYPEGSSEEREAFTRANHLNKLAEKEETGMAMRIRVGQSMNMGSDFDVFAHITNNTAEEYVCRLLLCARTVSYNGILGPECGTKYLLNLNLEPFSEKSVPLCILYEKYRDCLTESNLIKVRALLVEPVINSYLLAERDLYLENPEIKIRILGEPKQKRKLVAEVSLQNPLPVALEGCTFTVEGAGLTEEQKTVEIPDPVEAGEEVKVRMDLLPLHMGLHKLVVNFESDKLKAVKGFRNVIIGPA

VAVY = assay: Induction of cell proliferation in HLA-DQ2 homozygous B-lymphoblastoid VAVY cells at 10 uM after overnight incubation; type: functional, cell-based; settings: Homo sapiens
How it was run: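 γ-Irradiated (12,000 rads) VAVY cells at 2×10^6 cells/ml pulsed with 10 μM peptide for 2 h or overnight, then washed out by centrifugation (800g, 3 min, 4°C). Re-suspended APCs (1×10^6/ml) co-cultured 48 h with equal volume of P28 TCL1 T cells (1×10^6/ml); [³H]thymidine 1 μCi/well for 18–24 h; proliferation by scintillation counting.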

[2] = Enhancement of antigen presentation in HLA-DQ2 homozygous B-lymphoblastoid VAVY cells; type: functional, cell-based, Homo sapiens
How it was run: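 VAVY cells γ-irradiated (12,000 rads), pulsed with peptides for 10 h, washed by centrifugation, then co-cultured 1:1 with DQ2-αI-responsive polyclonal T cells for 48 h. [³H]thymidine (1 μCi/well) added for 18–24 h; incorporated radioactivity counted as a measure of surface peptide-DQ2 complexes; EC50 derived from titration.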

[3] = biological target: T1, Protein-glutamine gamma-glutamyltransferase (Homo sapiens); assay: Inhibition of human recombinant TG2 at 750 uM
[4] = biological target: T2, Protein-glutamine gamma-glutamyltransferase (Homo sapiens, UniProt P21980); assay: Inhibition of human recombinant TG2
T2 sequence (P21980 whole entry): T1 sequence (whole entry)
How it was run: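 Continuous spectrophotometric coupled deamidation assay with recombinant human TG2: MOPS buffer pH 7.2 with CaCl2, EDTA, α-ketoglutarate, glutamate dehydrogenase and NADH; Z-Gln-Gly substrate (10–40 mM); reaction started by adding TG2. Velocities from linear regression; Ki by non-linear fitting of velocity vs ZQG to Michaelis-Menten with Vmax fixed at the uninhibited value.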

[5] = biological target: T1, Protein-glutamine gamma-glutamyltransferase (Homo sapiens); assay: Inhibition of human recombinant TG2 at 100 uM

CC(C)C[C@H](NC(=O)[C@H](CCCCNC(=O)C=O)NC(=O)[C@@H]1CCCN1C(=O)[C@H](CCC(N)=O)NC(=O)[C@@H]1CCCN1)C(=O)N1CCC[C@H]1C(=O)N[C@@H](Cc1ccccc1)C(=O)O (H-PQPK(Glyoxylyl)LPF-OH)
Activity [1]: inactive

CC(C)C[C@H](NC(=O)c1ccc2c(c1)C(=O)OC21c2ccc(O)cc2Oc2cc(O)ccc21)C(=O)N[C@@H](CCC(N)=O)C(=O)N1CCC[C@H]1C(=O)N[C@@H](Cc1ccccc1)C(=O)N1CCC[C@H]1C(=O)N[C@@H](CNC(=O)C=O)C(=O)N1CCC[C@H]1C(=O)N[C@@H](CCC(=O)O)C(=O)N[C@@H](CC(C)C)C(=O)N1CCC[C@H]1C(=O)N[C@@H](Cc1ccc(O)cc1)C(=O)O (5FAM-LQPFP[Dap](Glyoxylyl)PELPY-OH)
Activity (VAVY): Active | EC50 [2]: 1 µM

CC(C)C[C@H](NC(=O)[C@H](NC(=O)C=O)NC(=O)[C@@H]1CCCN1C(=O)[C@H](CCC(N)=O)NC(=O)[C@@H]1CCCN1)C(=O)N1CCC[C@H]1C(=O)N[C@@H](Cc1ccccc1)C(=O)O
Activity [3]: inactive

CC(C)C[C@H](NC(=O)[C@H](CCNC(=O)C=O)NC(=O)[C@@H]1CCCN1C(=O)[C@H](CCC(N)=O)NC(=O)[C@@H]1CCCN1)C(=O)N1CCC[C@H]1C(=O)N[C@@H](Cc1ccccc1)C(=O)O (H-PQP[Dab](Glyoxylyl)LPF-OH)
Ki [4]: 40 µM

CC(C)C[C@H](NC(=O)c1ccc2c(c1)C(=O)OC21c2ccc(O)cc2Oc2cc(O)ccc21)C(=O)N[C@@H](CCC(N)=O)C(=O)N[C@@H](CC(C)C)C(=O)N[C@@H](CCC(N)=O)C(=O)N1CCC[C@H]1C(=O)N[C@@H](Cc1ccccc1)C(=O)N1CCC[C@H]1C(=O)N[C@@H](CNC(=O)C=O)C(=O)N1CCC[C@H]1C(=O)N[C@@H](CCC(=O)O)C(=O)N[C@@H](CC(C)C)C(=O)N1CCC[C@H]1C(=O)N[C@@H](Cc1ccc(O)cc1)C(=O)N1CCC[C@H]1C(=O)N[C@@H](CNC(=O)C=O)C(=O)N1CCC[C@H]1C(=O)N[C@@H](CCC(=O)O)C(=O)N[C@@H](CC(C)C)C(=O)N1CCC[C@H]1C(=O)N[C@@H](Cc1ccc(O)cc1)C(=O)O (5FAM-LQLQPFP[Dap](Glyoxylyl)PELPYP[Dap](Glyoxylyl)PELPY-OH)
EC50 [2]: 0.039 µM

CC(=O)NCC[C@H](NC(=O)[C@@H]1CCCN1C(=O)[C@H](CCC(N)=O)NC(=O)[C@@H]1CCCN1C(=O)c1ccc2c(c1)C(=O)OC21c2ccc(O)cc2Oc2cc(O)ccc21)C(=O)N[C@@H](CC(C)C)C(=O)N1CCC[C@H]1C(=O)N[C@@H](Cc1ccccc1)C(=O)O (5FAM-PQP[Dab](Ac)LPF-OH)
Activity [5]: inactive

CC(C)C[C@H](NC(=O)[C@H](CNC(=O)C=O)NC(=O)[C@@H]1CCCN1C(=O)[C@H](CCC(N)=O)NC(=O)[C@@H]1CCCN1)C(=O)N1CCC[C@H]1C(=O)N[C@@H](Cc1ccccc1)C(=O)O (H-PQP[Dap](Glyoxylyl)LPF-OH)
Ki [4]: 300 µM

CC(C)C[C@H](NC(=O)c1ccc2c(c1)C(=O)OC21c2ccc(O)cc2Oc2cc(O)ccc21)C(=O)N[C@@H](CCC(N)=O)C(=O)N[C@@H](CC(C)C)C(=O)N[C@@H](CCC(N)=O)C(=O)N1CCC[C@H]1C(=O)N[C@@H](Cc1ccccc1)C(=O)N1CCC[C@H]1C(=O)N[C@@H](CCC(N)=O)C(=O)N1CCC[C@H]1C(=O)N[C@@H](CCC(=O)O)C(=O)N[C@@H](CC(C)C)C(=O)N1CCC[C@H]1C(=O)N[C@@H](Cc1ccc(O)cc1)C(=O)N1CCC[C@H]1C(=O)N[C@@H](CCC(N)=O)C(=O)N1CCC[C@H]1C(=O)N[C@@H](CCC(=O)O)C(=O)N[C@@H](CC(C)C)C(=O)N1CCC[C@H]1C(=O)N[C@@H](Cc1ccc(O)cc1)C(=O)O (5FAM-LQLQPFPQPELPYPQPELPY-OH)
EC50 [2]: 0.016 µM

CC(C)C[C@H](NC(=O)c1ccc2c(c1)C(=O)OC21c2ccc(O)cc2Oc2cc(O)ccc21)C(=O)N[C@@H](CCC(N)=O)C(=O)N1CCC[C@H]1C(=O)N[C@@H](Cc1ccccc1)C(=O)N1CCC[C@H]1C(=O)N[C@@H](CCC(N)=O)C(=O)N1CCC[C@H]1C(=O)N[C@@H](CCC(=O)O)C(=O)N[C@@H](CC(C)C)C(=O)N1CCC[C@H]1C(=O)N[C@@H](Cc1ccc(O)cc1)C(=O)O (5FAM-LQPFPQPELPY-OH)
EC50 [2]: 3.3 µM

CC(C)C[C@H](NC(=O)[C@H](CCCNC(=O)C=O)NC(=O)[C@@H]1CCCN1C(=O)[C@H](CCC(N)=O)NC(=O)[C@@H]1CCCN1)C(=O)N1CCC[C@H]1C(=O)N[C@@H](Cc1ccccc1)C(=O)O (H-PQP[Orn](Glyoxylyl)LPF-OH)
Ki [4]: 200 µM
